How the values were obtained:
Format in all cases: functional
HL-60(TB) = assay: Growth inhibition of human HL-60(TB) cells after 48 hrs by sulforhodamine B assay; details: HL-60, 48 h
Summary of the method: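 Run in the NCI 60 cell-line screen as the full 5-dose assay that follows initial single-dose testing; GI50 is read from the dose series.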

K562 = assay: Growth inhibition of human K562 cells after 48 hrs by sulforhodamine B assay; details: K562, 48 h
MOLT-4 = assay: Growth inhibition of human MOLT4 cells after 48 hrs by sulforhodamine B assay; details: MOLT-4, 48 h
RPMI-8226 = assay: Growth inhibition of human RPMI8226 cells after 48 hrs by sulforhodamine B assay; details: RPMI-8226, 48 h
EKVX = assay: Growth inhibition of human EKVX cells after 48 hrs by sulforhodamine B assay
NCI-H226 = assay: Growth inhibition of human NCI-H226 cells after 48 hrs by sulforhodamine B assay; details: NCI-H226, 48 h
NCI-H522 = assay: Growth inhibition of human NCI-H522 cells after 48 hrs by sulforhodamine B assay; details: NCI-H522, 48 h
COLO 205 = assay: Growth inhibition of human COLO205 cells after 48 hrs by sulforhodamine B assay; details: COLO 205, 48 h
HCC 2998 = assay: Growth inhibition of human HCC2998 cells after 48 hrs by sulforhodamine B assay; details: HCC 2998, 48 h
HCT-116 = assay: Growth inhibition of human HCT116 cells after 48 hrs by sulforhodamine B assay; details: HCT-116, 48 h
HT-29 = assay: Growth inhibition of human HT-29 cells after 48 hrs by sulforhodamine B assay; details: HT-29, 48 h
SW-620 = assay: Growth inhibition of human SW620 cells after 48 hrs by sulforhodamine B assay; details: SW-620, 48 h
SF-268 = assay: Growth inhibition of human SF268 cells after 48 hrs by sulforhodamine B assay; details: SF-268, 48 h
SF-539 = assay: Growth inhibition of human SF539 cells after 48 hrs by sulforhodamine B assay; details: SF-539, 48 h
U-251 = assay: Growth inhibition of human U251 cells after 48 hrs by sulforhodamine B assay; details: U-251, 48 h
LOX IMVI = assay: Growth inhibition of human LOXIMVI cells after 48 hrs by sulforhodamine B assay
M14 = assay: Growth inhibition of human M14 cells after 48 hrs by sulforhodamine B assay; details: M14, 48 h
MDA-MB-435 = assay: Growth inhibition of human MDA-MB-435 cells after 48 hrs by sulforhodamine B assay; details: MDA-MB-435, 48 h
SK-MEL-2 = assay: Growth inhibition of human SK-MEL-2 cells after 48 hrs by sulforhodamine B assay; details: SK-MEL-2, 48 h
SK-MEL-28 = assay: Growth inhibition of human SK-MEL-28 cells after 48 hrs by sulforhodamine B assay; details: SK-MEL-28, 48 h
UACC-257 = assay: Growth inhibition of human UACC257 cells after 48 hrs by sulforhodamine B assay; details: UACC-257, 48 h
OVCAR-3 = assay: Growth inhibition of human OVCAR3 cells after 48 hrs by sulforhodamine B assay; details: OVCAR-3, 48 h
OVCAR-4 = assay: Growth inhibition of human OVCAR4 cells after 48 hrs by sulforhodamine B assay; details: OVCAR-4, 48 h
NCI/ADR-RES = assay: Growth inhibition of human NCI/ADR-RES cells after 48 hrs by sulforhodamine B assay
A498 = assay: Growth inhibition of human A498 cells after 48 hrs by sulforhodamine B assay; details: A498, 48 h
ACHN = assay: Growth inhibition of human ACHN cells after 48 hrs by sulforhodamine B assay
CAKI-1 = assay: Growth inhibition of human Caki1 cells after 48 hrs by sulforhodamine B assay; details: CAKI-1, 48 h
TK-10 = assay: Growth inhibition of human TK10 cells after 48 hrs by sulforhodamine B assay; details: TK-10, 48 h
UO-31 = assay: Growth inhibition of human UO31 cells after 48 hrs by sulforhodamine B assay; details: UO-31, 48 h
[1] = Growth inhibition of human Hs 578T cells after 48 hrs by sulforhodamine B assay
BT-549 = assay: Growth inhibition of human BT549 cells after 48 hrs by sulforhodamine B assay; details: BT-549, 48 h
MDA-MB-468 = assay: Growth inhibition of human MDA-MB-468 cells after 48 hrs by sulforhodamine B assay; details: MDA-MB-468, 48 h
[2] = read-out: pLC50 (the source's name) (converted)

`COc1cc(/C=C/c2cc3c(c(SC)c2)O[C@]2(C)CC[C@@H](O)C(C)(C)[C@H]2C3)cc(O)c1C/C=C(\C)CCC=C(C)C` gave a GI50 (HL-60(TB)) of 5.13 µM, a CC50 (HL-60(TB); [2]) greater than 100 µM and a TGI (HL-60(TB); read-out: pTGI (converted)) of 36.3 µM. The GI50 (K562) was 4.27 µM, the LC50 (K562) was greater than 100 µM and the TGI (K562; read-out: pTGI (converted)) was greater than 100 µM. For the same molecule, the GI50 (MOLT-4) was 4.27 µM, the LC50 (MOLT-4) was greater than 100 µM and the TGI (MOLT-4; read-out: pTGI (converted)) was 100 µM. It also gave a GI50 (RPMI-8226) of 2.34 µM, an LC50 (RPMI-8226) greater than 100 µM and a TGI (RPMI-8226; read-out: pTGI (converted)) of 8.91 µM. The GI50 (EKVX) was 40.7 µM, the LC50 (50% lethal concentration) (EKVX) was greater than 100 µM and the TGI (EKVX; read-out: pTGI (converted)) was greater than 100 µM. It also gave a GI50 (NCI-H226) of 15.1 µM, an LC50 (NCI-H226) greater than 100 µM and a TGI (NCI-H226; read-out: pTGI (converted)) of 39.8 µM. For the same molecule, the GI50 (NCI-H522) was 12 µM, the LC50 (NCI-H522) was 93.3 µM and the TGI (NCI-H522; read-out: pTGI (converted)) was 33.1 µM. The GI50 (COLO 205) was 1.35 µM, the LC50 (COLO 205) was 7.08 µM and the TGI (COLO 205; read-out: pTGI (converted)) was 3.09 µM. For the same molecule, the GI50 (HCC 2998) was 12 µM, the LC50 (HCC 2998) was greater than 100 µM and the TGI (HCC 2998; read-out: pTGI (converted)) was 38.9 µM. The GI50 (HCT-116) was 6.46 µM, the LC50 (HCT-116) was 53.7 µM and the TGI (HCT-116; read-out: pTGI (converted)) was 20.9 µM. The GI50 (HT-29) was 2.09 µM, the LC50 (concentration killing 50% of cells) (HT-29) was greater than 100 µM and the TGI (HT-29; read-out: pTGI (converted)) was 16.2 µM. It also gave a GI50 (SW-620) of 6.76 µM, an LC50 (SW-620) of 50.1 µM and a TGI (SW-620; read-out: pTGI (converted)) of 20.9 µM. It also gave a GI50 (SF-268) of 7.41 µM, an LC50 (SF-268) greater than 100 µM and a TGI (SF-268; read-out: pTGI (converted)) of 61.7 µM. For the same molecule, the GI50 (SF-539) was 3.98 µM, the LC50 (SF-539) was greater than 100 µM and the TGI (SF-539; read-out: pTGI (converted)) was 41.7 µM. It also gave a GI50 (U-251) of 5.01 µM, an LC50 (U-251) of 85.1 µM and a TGI (U-251; read-out: pTGI (converted)) of 24 µM. It also gave a GI50 (LOX IMVI) of 4.37 µM, an LC50 (LOX IMVI) of 47.9 µM and a TGI (LOX IMVI; read-out: pTGI (converted)) of 13.2 µM. The GI50 (M14) was 8.13 µM, the LC50 (M14) was 95.5 µM and the TGI (M14; read-out: pTGI (converted)) was 28.8 µM. It also gave a GI50 (MDA-MB-435) of 12.9 µM, an LC50 (MDA-MB-435) greater than 100 µM and a TGI (MDA-MB-435; read-out: pTGI (converted)) of 74.1 µM. It also gave a GI50 (SK-MEL-2) of 12.6 µM, an LC50 (SK-MEL-2) of 69.2 µM and a TGI (SK-MEL-2; read-out: pTGI (converted)) of 29.5 µM. For the same molecule, the GI50 (SK-MEL-28) was 12.3 µM, the CC50 (SK-MEL-28; [2]) was greater than 100 µM and the TGI (SK-MEL-28; read-out: pTGI (converted)) was 34.7 µM. It also gave a GI50 (UACC-257) of 14.5 µM, an LC50 (UACC-257) greater than 100 µM and a TGI (UACC-257; read-out: pTGI (converted)) of 64.6 µM. For the same molecule, the GI50 (OVCAR-3) was 5.89 µM, the LC50 (OVCAR-3) was 43.7 µM and the TGI (OVCAR-3; read-out: pTGI (converted)) was 18.2 µM. The GI50 (OVCAR-4) was 23.4 µM, the LC50 (OVCAR-4) was greater than 100 µM and the TGI (OVCAR-4; read-out: pTGI (converted)) was greater than 100 µM. The GI50 (NCI/ADR-RES) was 11 µM, the LC50 (NCI/ADR-RES) was greater than 100 µM and the TGI (NCI/ADR-RES; read-out: pTGI (converted)) was 38 µM. For the same molecule, the GI50 (A498) was 4.57 µM, the LC50 (A498) was 67.6 µM and the TGI (A498; read-out: pTGI (converted)) was 22.4 µM. It also gave a GI50 (ACHN) of 10.7 µM, an LC50 (ACHN) greater than 100 µM and a TGI (ACHN; read-out: pTGI (converted)) greater than 100 µM. It also gave a GI50 (CAKI-1) of 27.5 µM, an LC50 (CAKI-1) greater than 100 µM and a TGI (CAKI-1; read-out: pTGI (converted)) greater than 100 µM. The GI50 (TK-10) was 20.9 µM, the LC50 (TK-10) was greater than 100 µM and the TGI (TK-10; read-out: pTGI (converted)) was greater than 100 µM. The GI50 (UO-31) was 8.91 µM, the LC50 (UO-31) was greater than 100 µM and the TGI (UO-31; read-out: pTGI (converted)) was greater than 100 µM. For the same molecule, the GI50 [1] was 2.4 µM, the CC50 [1, 2] was greater than 100 µM and the TGI ([1]; read-out: pTGI (converted)) was 19.5 µM. For the same molecule, the GI50 (BT-549) was 18.6 µM, the LC50 (BT-549) was greater than 100 µM and the TGI (BT-549; read-out: pTGI (converted)) was greater than 100 µM. The GI50 (MDA-MB-468) was 4.57 µM, the LC50 (MDA-MB-468) was 87.1 µM and the TGI (MDA-MB-468; read-out: pTGI (converted)) was 20 µM.

— ChEMBL document CHEMBL1926642, “Relevance of the C-5 position to schweinfurthin induced cytotoxicity” (2011)
